Columns and labels:
[1] = pKa value was determined; type: physicochemical
[2] = biological target: Glutamate receptor ionotropic, NMDA 1 (Rattus norvegicus, UniProt P35439); assay: Binding affinity towards NMDA receptor to displace [3H]L-689,560 from rat cortical membranes
[3] = organism: Rattus norvegicus; assay: In vitro evaluation to antagonize NMDA responses in rat cortical slice preparation; type: functional
Outline: (§1)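 Rat cortical slice preparation. Apparent Kb was calculated from the rightward shift of the agonist (NMDA or AMPA) concentration-response curve produced by the antagonist. Values are means of three determinations.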

[4] = organism: Rattus norvegicus; assay: In vitro evaluation to antagonize AMPA responses in rat cortical slice preparation; type: functional; outline: as §1
[5] = tested on: Mus musculus; assay: In vivo evaluation to protect DBA/2 mice against audiogenic seizure ip 30 min prior to noise stimulation; type: functional
Outline: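 DBA/2 mice dosed intraperitoneally 30 min before noise stimulation and scored for protection against audiogenic seizure. Results are reported as ED50 (mg/kg) or as number protected/number tested at a single dose (50, 75 or 100 mg/kg, groups of 8).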

[6] = tested on: Mus musculus; assay: In vivo evaluation to protect DBA/2 mice against audiogenic seizure at 75 mg/kg ip 30 min prior to noise stimulation; 2 out of 8 mouse effected; type: functional; details: route intraperitoneal
[7] = pKa value was determined; Value ranges from 5-6; type: physicochemical
[8] = tested on: Mus musculus; assay: In vivo evaluation to protect DBA/2 mice against audiogenic seizure at 100 mg/kg ip 30 min prior to noise stimulation; 0 out of 8 mouse effected; type: functional; details: route intraperitoneal
[9] = tested on: Mus musculus; assay: In vivo evaluation to protect DBA/2 mice against audiogenic seizure at 50 mg/kg ip 30 min prior to noise stimulation; 0 out of 8 mouse effected; type: functional; details: route intraperitoneal

| pKa [1] | IC50 [2] [µM] | Structure (SMILES) | Kb [3] | further results |
| --- | --- | --- | --- | --- |
|  | 0.414 | O=C1Nc2cc(Cl)ccc2CC1[N+](=O)[O-] (stereo not given) | 6.7 µM | Kb [4]: 9.2 µM; ED50 [5]: 13.2 mg/kg |
| > 11 | > 100 | COC(=O)CC1c2ccc(Cl)cc2NC(=O)C1S(C)(=O)=O (stereo not given) |  |  |
|  | 1.32 | COC(=O)CC1c2ccc(Cl)cc2NC(=O)C1[N+](=O)[O-] (stereo not given) | 7 µM | Protected [6]: 2; pKa [7]: ~5; Kb [4]: 139 µM |
| 10.8 | > 100 | COC(=O)CC1c2ccc(Cl)cc2NC(=O)C1S(=O)(=O)c1ccccc1 (stereo not given) |  |  |
|  | 5.59 | Cc1noc(CC2c3ccc(Cl)cc3NC(=O)C2[N+](=O)[O-])n1 (stereo not given) | 25.9 µM | Protected [8]: 0 |
|  | 12.4 | CNC(=O)CC1c2ccc(Cl)cc2NC(=O)C1[N+](=O)[O-] (stereo not given) | >30 |  |
|  | 2.53 | O=C(CC1c2ccc(Cl)cc2NC(=O)C1[N+](=O)[O-])NCc1ccccc1 (stereo not given) |  | Protected [8]: 0 |
|  | > 100 | COC(=O)Cc1c(C(=O)OC)c(O)nc2cc(Cl)ccc12 |  |  |
| 10.2 | 12 | COC(=O)CC1c2ccc(Cl)cc2NC(=O)C1C#N (stereo not given) |  |  |
|  | 7.43 | O=C(CC1c2ccc(Cl)cc2NC(=O)C1[N+](=O)[O-])Nc1ccccc1 (stereo not given) | > 10 µM |  |

The remaining lines, values behind:

| Structure (SMILES) | pKa [1] | IC50 [2] [µM] | Kb [3] | further results |
| --- | --- | --- | --- | --- |
| COC(=O)CC1c2ccc(Cl)cc2NC(=O)C1C(=O)OC (stereo not given) | > 11 | > 100 |  |  |
| COC(=O)CC1c2ccc(Cl)cc2NC(=O)C1C(=O)c1ccccc1 (stereo not given) | ~9 | > 100 |  |  |
| COC(=O)CC1c2ccc(Cl)cc2NC(=O)C1S(=O)(=O)c1ccc([N+](=O)[O-])cc1 (stereo not given) | 9.9 | > 100 |  |  |
| COC(=O)CC1CC(=O)Nc2cc(Cl)ccc21 (stereo not given) |  | > 100 |  |  |
| CN(C)C(=O)CC1c2ccc(Cl)cc2NC(=O)C1[N+](=O)[O-] (stereo not given) |  |  | 22.2 µM | Protected [8]: 0 |
| CCOC(=O)CC1c2ccc(Cl)cc2NC(=O)C1[N+](=O)[O-] (stereo not given) |  | 2.23 | 8.1 µM |  |
| CN(C(=O)CC1c2ccc(Cl)cc2NC(=O)C1[N+](=O)[O-])c1ccccc1 (stereo not given) |  | 1.84 | > 10 µM | Protected [9]: 0 |
| COC(=O)CC1c2ccccc2NC(=O)C1[N+](=O)[O-] (stereo not given) |  | 28.6 |  |  |

— ChEMBL document CHEMBL1126881, “3-Nitro-3,4-dihydro-2(1H)-quinolones. Excitatory amino acid antagonists acting at glycine-site NMDA and (RS)-alpha-amino-3-hydroxy-5-methyl-4-isoxazolepropionic acid receptors” (J Med Chem, 1993)
